Results from ChEMBL document CHEMBL2385006, “Fluorogenic sialic acid glycosides for quantification of sialidase activity upon unnatural substrates” (Bioorg Med Chem Lett, 2013).
Activity calls are given as the source filed them. The calls are words filed in the database; no cut-off is given here.

Legend:
Clostridium perfringens [1] = experiment: Activity at Clostridium perfringens sialidase assessed as 4-methylumbelliferyl released at 125 uM for 1 hr by fluorescence assay relative to 4-Methylcoumarin-7-yl 5-acetamido-3,5-dideoxy-alpha-D-glycero-D-galacto-2-nonulopyranosidonic acid
Procedure, shortened: (§1)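 Purified recombinant C. perfringens sialidase (0.05 mU) in acetate buffer pH 4.5 incubated 1 h at 37°C with 0.125 mM 4MU glycoside; parallel reactions with 0.1 mM DANA. Reaction brought to pH 10.7 with glycine buffer; fluorescence read at ex 365/em 450 nm. Relative values compare fluorescence with that of the natural Neu5Ac substrate. At least biological triplicate; standard deviations.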

HL-60 [2] = experiment: Activity at sialidase in human HL60 cells assessed as increase in 4-methylumbelliferyl release at 125 uM after 2 hrs by fluorescence assay in presence of DANA; assay type: cell-based
Procedure, shortened: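 Same whole-cell set-up: HL60 cells in acetate buffer pH 4.5 with 0.125 mM 4MU glycoside, 2 h, 37 °C, together with 0.1 mM of the non-specific sialidase inhibitor DANA. The mixture was adjusted to pH 10.7 with glycine buffer before fluorescence reading (ex 365/em 450 nm). At least biological triplicate; standard deviations shown.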

HL-60 [3] = experiment: Activity at sialidase in human HL60 cells assessed as decrease in 4-methylumbelliferyl release at 125 uM after 2 hrs by fluorescence assay; assay type: cell-based
Procedure, shortened: (§2)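 Whole HL60 cells suspended in acetate buffer (pH 4.5) were incubated with 0.125 mM 4-methylumbelliferyl sialoside for 2 h at 37 °C. The reaction was stopped by raising the pH to 10.7 with glycine buffer, and released 4MU was read at once (ex 365 nm, em 450 nm). Values are means with standard deviations from at least biological triplicate.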

Clostridium perfringens [4] = experiment: Activity at Clostridium perfringens sialidase assessed as 4-methylumbelliferyl released at 125 uM for 1 hr by fluorescence assay; procedure, shortened: as §1
HL-60 [5] = experiment: Activity at sialidase in human HL60 cell lysate assessed as 4-methylumbelliferyl released at 125 uM for 2 hrs followed by washout by fluorescence assay; assay type: cell-based
Procedure, shortened: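 To test uptake, HL60 cells were incubated 2 h with the 4MU sialoside, then washed thoroughly to remove free 4MU and substrate. The cells were resuspended in cell lysis buffer, and the fluorescence of the lysate was read against empty wells without cells or compound.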

HL-60 [6] = experiment: Activity at sialidase in human HL60 cells assessed as increase in 4-methylumbelliferyl release at 125 uM after 2 hrs by fluorescence assay; assay type: cell-based; procedure, shortened: as §2
HL-60 [7] = experiment: Activity at sialidase in human HL60 cells assessed as decrease in 4-methylumbelliferyl release at 125 uM after 2 hrs by fluorescence assay relative to 4-Methylcoumarin-7-yl 5-acetamido-3,5-dideoxy-alpha-D-glycero-D-galacto-2-nonulopyranosidonic acid; assay type: cell-based; parameters: scale not given: the % may be the effect or the level left
Procedure, shortened: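 Intact HL60 cells in pH 4.5 acetate buffer were exposed to 0.125 mM glycoside for 2 h at 37 °C. Glycine buffer (pH 10.7) was then added, and fluorescence was measured (ex 365, em 450 nm). The increase over background was expressed relative to the natural N-acetyl 4MU sialoside run the same way. At least biological triplicate, with standard deviations.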

HL-60 [8] = experiment: Activity at sialidase in human HL60 cells assessed as increase in 4-methylumbelliferyl release at 125 uM after 2 hrs by fluorescence assay relative to 4-Methylcoumarin-7-yl 5-acetamido-3,5-dideoxy-alpha-D-glycero-D-galacto-2-nonulopyranosidonic acid; assay type: cell-based
Procedure, shortened: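 Whole HL60 cells suspended in acetate buffer pH 4.5, treated 2 h at 37°C with 0.125 mM 4MU glycoside; parallel wells with 0.1 mM DANA. Stopped with glycine buffer pH 10.7, fluorescence read immediately (ex 365/em 450 nm). Fluorescence increase over background compared with the natural Neu5Ac substrate. At least biological triplicate; standard deviations.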

Row | SMILES | Activity (Clostridium perfringens [1]) | Activity (HL-60 [2]) | Activity (HL-60 [3]) | Activity (Clostridium perfringens [4]) | Activity (HL-60 [5]) | Activity (HL-60 [6]) | Activity (HL-60 [7]) [%] | Activity (HL-60 [8]) [%]
1 | Cc1cc(=O)oc2cc(O[C@]3(C(=O)O)C[C@H](O)[C@@H](NC(=O)CC(F)(F)F)[C@H]([C@H](O)[C@H](O)CO)O3)ccc12 | Active | inactive | Active | – | – | – | – | –
2 | Cc1cc(=O)oc2cc(O[C@]3(C(=O)O)C[C@H](O)[C@@H](NC(=O)CCC(F)(F)F)[C@H]([C@H](O)[C@H](O)CO)O3)ccc12 | – | inactive | Active | inactive | – | – | – | –
3 | CC(=O)N[C@H]1[C@H]([C@H](O)[C@H](O)CO)O[C@@](Oc2ccc3c(C)cc(=O)oc3c2)(C(=O)O)C[C@@H]1O | – | inactive | – | Active | inactive | Active | – | –
4 | Cc1cc(=O)oc2cc(O[C@]3(C(=O)O)C[C@H](O)[C@@H](NC(=O)C(C)C)[C@H]([C@H](O)[C@H](O)CO)O3)ccc12 | Active | inactive | – | – | – | – | 60 | –
5 | CC(F)(F)F.Cc1cc(=O)oc2cc(O[C@]3(C(=O)O)C[C@H](O)[C@@H](NC(=O)CO)[C@H]([C@H](O)[C@H](O)CO)O3)ccc12 | 6% | inactive | – | – | – | – | – | 20
6 | Cc1cc(=O)oc2cc(O[C@]3(C(=O)O)C[C@H](O)[C@@H](NC(=O)CF)[C@H]([C@H](O)[C@H](O)CO)O3)ccc12 | 6% | inactive | – | – | – | – | – | 50
